From PubChem BioAssay
Shown are actives, neighbours in structure and some others; about 4% of the full set was active somewhere.
CHO parental Ca = ATP-evoked calcium signal inhibitors, parental CHO, primary screen, counter-screen for OX1R antagonist project, cell-based, fluorescence, Fluo-8 calcium dye | parental CHO-K1, ATP-induced calcium, Fluo-8 fluorescence | 330,000 compounds, 0.63% hits | inhibition, % at 5.6 µM;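 active = inhibition above that plate's mean sample inhibition plus 3 SD, cut at about 26% in these data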;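 note: 0% = ATP-challenged DMSO wells and 100% = DMSO wells without ATP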
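Measured by: calcium-sensitive Fluo-8 fluorescence / Test system: CHO parental line / Controls: ATP-challenged DMSO wells low, unchallenged DMSO wells high / Measure: % inhibition / Compound: single nominal dose of 5.6 µM per compound / Replicates: single well per compound, no replicates / Reagent: ATP as calcium-mobilizing challenge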
TAAR1 antagonist = human TAAR1 antagonists, primary screen, Fluo-8 calcium fluorescence, CHO RD-HGA16 cells | Trace amine-associated receptor 1 (Homo sapiens), Q96RJ0 | antagonist | inhibition, % at 3 µM | 360,000 compounds, 1.5% hits | AID 624466, 2012;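 active = inhibition above a per-plate cutoff, the mean inhibition of test compounds on that plate plus 3 SD, cut at about 49% in these data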;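 note: 0% = DMSO plus EC80 beta-PEA response and 100% = DMSO alone without agonist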
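Test system – hTAAR1-expressing CHO RD-HGA16 cells, Gα16-coupled · Also added – β-PEA at EC80 concentration, post-compound challenge · Compound – 3 µM, single point · Incubation – dye loading 75 min at 37 °C, then 30 min room temperature · Measured by – Fluo-8 intracellular calcium dye fluorescence, real-time kinetic reads · Benchmarks – vehicle and agonist controls · Replicates – singlicate, one well per test compound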
OX1R antag-1 = OX1R (HCRTR1) antagonists, primary screen, fluorescence, CHO/OX1R cells, Fluo-8 calcium, orexin A; 330,000 compounds, 0.43% hits; inhibition, % at 5 µM; AID 434989, 2010; Fluo-8 calcium fluorescence;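 active = inhibition above its plate's threshold, mean inhibition of all tested compounds on the plate plus 3 SD, cut at about 37% in these data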;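 note: 0% = orexin A challenge wells and 100% = SB-334867-A antagonist wells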
Target sequence (O43613 whole entry, looked up): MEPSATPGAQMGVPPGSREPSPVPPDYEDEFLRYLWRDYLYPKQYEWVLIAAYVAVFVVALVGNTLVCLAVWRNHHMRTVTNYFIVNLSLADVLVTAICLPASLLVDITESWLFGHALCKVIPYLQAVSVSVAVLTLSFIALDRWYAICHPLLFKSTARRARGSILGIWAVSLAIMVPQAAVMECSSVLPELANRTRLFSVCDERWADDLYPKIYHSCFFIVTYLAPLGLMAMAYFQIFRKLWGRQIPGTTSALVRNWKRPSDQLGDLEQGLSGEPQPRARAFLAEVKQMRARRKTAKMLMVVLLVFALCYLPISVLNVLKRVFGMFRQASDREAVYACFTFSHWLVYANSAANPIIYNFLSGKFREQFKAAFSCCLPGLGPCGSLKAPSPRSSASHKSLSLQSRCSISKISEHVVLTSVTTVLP
OX1R antag-2 = antagonists of human orexin 1 receptor (OX1R); OX1R-expressing cells, FRET antagonist read-out; 330,000 compounds, 1.8% hits; inhibition, % at 6.6 µM; Orexin/Hypocretin receptor type 1 (Homo sapiens), O43613; in the data active = inhibition mostly above about 38%, no sharp cut-off; inactive = mostly below about 40%;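 note: 0% = agonist challenge alone and 100% = reference antagonist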
TAAR1 ag = human TAAR1 agonists, primary screen, Fluo-8 calcium fluorescence, CHO RD-HGA16 cells; AID 624467, 2012; Trace amine-associated receptor 1 (Homo sapiens), Q96RJ0; activation, % at 3 µM; 360,000 compounds, 0.99% hits; vehicle wells 0%, saturating PEA agonist 100%;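 active = activation above the mean activation of all test compounds in the run plus 3 SD, cut at about 38% in these data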
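Repeats: no replicates (n 1) | Material: CHO-derived RD-HGA16 cells with stable Gα16 and human TAAR1 | Technique: Kinetic Fluo-8 calcium fluorescence | Schedule: 17-24 h seeding, 75 min 37 °C dye, 30 min RT | Evaluation: % activation from peak over basal fluorescence ratio, DMSO-to-PEA scaled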
The depositor's hits bear a star; . = no result shown.

SMILES	CHO parental Ca	TAAR1 antagonist	OX1R antag-1	OX1R antag-2	TAAR1 ag
CC(C)C1CC(N(C)C)=CC(=S)N1 (stereo not given)	.	-8	.	.	1
O=C(Nc1ccccc1N1CCOCC1)C1(c2ccc(Cl)cc2)CCC1	-36	2	-29	14	41*
O=C(N/N=C/c1ccc(Cl)cc1Cl)c1ccc2nc[nH]c2c1	-8	7	-26	35*	7
COc1ccc(CNC(=O)COC(=O)c2ccc(F)c(S(=O)(=O)N3CCCCC3)c2)cc1OC	-8	0	-26	3	3
CC(=O)Nc1ccc(Nc2cc(N3CCOCC3)c3nonc3c2[N+](=O)[O-])cc1	-9	-2	-9	32	4
CC(=O)c1ccc(Nc2nc(C(N)Cc3ccc(N)cc3)cs2)cc1 (stereo not given)	.	1	.	.	1
COc1ccc(CC(N)c2csc(NC(=O)C(c3ccccc3)c3ccccc3)n2)cc1 (stereo not given)	.	23	.	.	47*
COc1cc(OC)c(OC)cc1CN1CCN(c2ccccc2OC)CC1	-22	-20	-26	5	5
Cc1ccc(-n2nc3c(=O)n(CCCC(=O)NCCc4ccccc4C)nc(C)c3c2C)cc1	-26	-22	-15	8	40*
CC(C)c1[nH]nc2c1C(c1ccccc1)N(c1ccccc1)C2=O (stereo not given)	.	-14	.	.	2
N#Cc1c(N2CCSCC2)nsc1-c1ccccc1Cl	.	1	.	.	2
Cc1cc(C)n(NC(=S)NC2CCCCC2)c(=O)c1C#N	-12	3	-8	2	2
Cc1ccc(SCCNC(=O)c2ccc(C)c(S(=O)(=O)Nc3ccccc3C)c2)cc1	8	35	20	48*	2
CN(C(=S)Nc1ccc(Oc2ccccc2)cc1)C1CCCCC1	29*	19	-8	34	7
COc1ccc(CCn2c(=N)c(C(=O)NCC3CCCO3)cc3c(=O)n4ccccc4nc32)cc1OC (stereo not given)	-10	2	-20	50*	2
COc1cccc(CN2CCC(C(=O)Nc3ccc(-c4cccc(C)c4)cc3)CC2)c1O	3	12	-22	-2	38*
COc1ccc(-c2cc3nc(-c4ccccc4)cc(N4CCN(C(C)=O)CC4)n3n2)cc1	.	42	.	.	7
COc1cc2ccc(-c3ccc4ccccc4n3)cc2cc1OC	.	58*	.	.	10
Cc1cc(NS(=O)(=O)c2ccc(NC(=O)/C=C/c3cccc(Cl)c3)cc2)no1	-12	-38	-7	23	0
O=C(Nc1nnc(SCc2ccc(F)cc2)s1)C1CC(=O)N(c2ccc3c(c2)OCCO3)C1 (stereo not given)	-23	-4	-6	-1	38*
O=C(c1ccc(F)cc1F)N1CCN(c2ncccn2)CC1	-12	-1	-18	6	6
CN(CC(=O)Nc1cccc(S(=O)(=O)N2CCCC2)c1)CC(=O)Nc1ccc(Cl)c(C(F)(F)F)c1	54*	31	-3	14	26
Cc1ccc(N2CCN(C(=O)C(=O)c3ccc(F)c(F)c3)CC2)cc1	.	7	.	.	-2
CSC1=NC(=O)/C(=C/c2ccc(SC)cc2)S1	-11	-3	-18	39*	-1
COc1cc(C[C@@H]2C(=O)OC[C@H]2Cc2ccc(OC)c(OC)c2)ccc1O	13	14	33	12	16
SMILES	CHO parental Ca	TAAR1 antagonist	OX1R antag-1	OX1R antag-2	TAAR1 ag
CC(=O)N1CCN(c2ccc(N3CCN(C(C)=O)[C@@H](C)C3)c(C)c2)[C@H](C)C1	.	-15	.	.	5
CCCCN1CC(COCc2ccccc2)Oc2cccc(Oc3ccc(C)cc3)c2S1(=O)=O (stereo not given)	.	-11	.	.	2
CCc1c(-c2ccc(OC)cc2)ncn1CCc1ccccc1OC	.	-16	.	.	18
CCCNS(=O)(=O)c1ccc(CCC(=O)Nc2cc(Cl)ccc2Oc2ccccc2)cc1	.	69*	.	.	9
C[C@H]1CN([C@@H](C)CO)C(=O)c2cccc(NC(=O)Nc3ccc(C(F)(F)F)cc3)c2O[C@@H]1CN(C)C(=O)Nc1ccc(F)cc1	-5	56*	27	5	23
C/C(=N\Nc1nc2ccccc2s1)c1cccs1	-19	0	-22	56*	10
Cc1cc2c(c(=O)o1)[C@@]1(C(=O)N(C)c3cc(Br)ccc31)C1=C(CCCC1=O)O2	.	-7	.	.	2
O=C1/C(=C/c2cccc([N+](=O)[O-])c2)Oc2cc(O)ccc21	1	2	14	29*	10
COc1cccc2c1C(=O)c1c(O)c3c(c(O)c1C2=O)C[C@](O)(C(C)=O)C[C@H]3O[C@@H]1C[C@@H](N)[C@@H](O)[C@@H](C)O1	10	9	4	49*	8
CCc1ccc(S(=O)(=O)/N=C2\C=C(Nc3ccc(O)cc3)C(=O)c3ccccc32)cc1	-4	.	15	33	.
Cc1ccc([N+](=O)[O-])c(C(=O)N/N=C/c2cccnc2)c1	-5	-7	-3	42*	4
O=C(c1cc2ccc([N+](=O)[O-])cc2oc1=O)N1CCOCC1	-7	-25	-1	57*	5
Nc1nnc(SCC(=O)NNC(=O)c2ccc([N+](=O)[O-])cc2)s1	-2	-19	1	36*	3
COC(=O)c1ccc(CNC(=O)c2ccc(S(=O)(=O)N(C)c3ccccc3OC)cc2)cc1	4	57*	20	11	21
O=C(N/N=C/c1ccc(-c2ccc(Br)cc2)o1)c1ccc2c(c1)OCO2	-2	18	-15	36*	3
CC(C)(C)CN1CCN(Cc2cc3ccccc3[nH]2)CC1CCO (stereo not given)	-17	-19	-33	4	5
Cc1cc(Cl)c(OCCCNCc2ccccc2)c(Br)c1	7	0	-9	14	44*
O=c1c2cc([N+](=O)[O-])ccc2nc2n1CCCC2	7	-7	-16	69*	-1
O=C(C1=C[C@H](c2ccccc2)C[C@H](OCc2ccc(CO)cc2)O1)N1CCOCC1	-17	8	-21	33	2
